# ABHD5 PLIN5 PPI = inhibitors of human ABHD5-perilipin-5 interaction. AID 602281. inhibition, % at 4 µM. actives 0.78% (n = 360,000). Q00G26+Q8WTS1. Split G. princeps luciferase complementation, luminescence, 4 h;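 active means inhibition above the mean inhibition across every tested compound plus 3 SD, cut at about 22% in these data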
# MC4R ag barr = agonists of human melanocortin 4 receptor (MC4R) beta-arrestin; P32245; U2OS MC4R beta-arrestin complementation, luminescence; percent of melanotan II response, DMSO zero; activation, % at 8.9 µM; actives 0.98% (n = 360,000);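 active means activation above a per-plate cutoff, the mean activation of sample wells on that plate plus 3 SD, cut at about 8% in these data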
# PfGluPho inh = PfG6PD (Plasmodium falciparum) enzyme inhibition; PfGluPho enzyme, NADPH resazurin-diaphorase fluorescence; inhibition, % at 20 µM; actives 0.78% (n = 350,000); AID 504690;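 active means inhibition reaching at least a set limit at 20 µM in the primary screen, cut at about 59% in these data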
# B2AR ag = activates human beta-2 adrenergic receptor causing internalization; response, % (test concentration not listed); Am2.2-beta2AR cells, FAP receptor internalization, flow cytometry; AID 504454; actives 0.43% (n = 340,000); P07550;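 active means response above a set limit, near 3 SD of response in nonfluorescent compounds, cut at about 42% in these data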
# Target sequence (P07550 whole entry, looked up): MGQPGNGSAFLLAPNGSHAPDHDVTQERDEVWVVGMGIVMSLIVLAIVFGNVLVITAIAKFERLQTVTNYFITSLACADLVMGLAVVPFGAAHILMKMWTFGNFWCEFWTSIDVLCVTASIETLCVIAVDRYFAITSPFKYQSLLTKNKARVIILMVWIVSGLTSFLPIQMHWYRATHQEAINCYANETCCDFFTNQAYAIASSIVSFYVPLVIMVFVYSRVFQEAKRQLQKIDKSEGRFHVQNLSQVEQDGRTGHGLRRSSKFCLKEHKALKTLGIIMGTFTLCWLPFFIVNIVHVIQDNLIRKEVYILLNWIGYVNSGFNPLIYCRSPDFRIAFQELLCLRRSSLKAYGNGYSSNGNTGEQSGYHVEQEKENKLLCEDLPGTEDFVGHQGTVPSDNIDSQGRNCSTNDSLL
# MC4R antagonist = antagonists of human melanocortin 4 receptor (MC4R); actives 0.48% (n = 360,000); P32245; MC4R-expressing cells, MTII-stimulated cAMP, LANCE TR-FRET; inhibition, % at 6.5 µM; AID 540295;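 active means inhibition above its plate's cutoff, the mean of tested wells on that plate plus 3 SD, cut at about 29% in these data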
#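 Material: U2OS-MC4R stable cell line | Reagent: Melanotan II challenge after compound preincubation | Doses: One concentration, 6.5 µM nominal | Incubation: 30-min compound preincubation, 1-h Melanotan II challenge, 1-h detection, room temperature | Signal: TR-FRET cAMP assay | Replicates: One well per compound, no replicates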
# U2OS cAMP counter = U2OS forskolin cAMP inhibition counter-screen | shares compounds with MC4R antagonist | parental U2OS, LANCE TR-FRET | inhibition, % at 6.5 µM | actives 26% (n = 1,600);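 active means mean inhibition over triplicates above the low-control well mean plus 3 SD, set per campaign, cut at about 13% in these data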;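 further: signal is single emission at 671 nm which falls as cellular cAMP rises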
# MC4R antag conf = human MC4R cAMP antagonism confirmation | shares compounds with MC4R antagonist | MC4R-expressing cells, MTII-stimulated cAMP, TR-FRET | inhibition, % at 6.5 µM | actives 27% (n = 1,600); in the data active means inhibition above about 29%
# Numbers stand for hits; – = inactive; · = no result given. Compounds with a hit are over-represented: about 3% of the library has one in this group of screens.
SMILES,ABHD5 PLIN5 PPI,MC4R ag barr,PfGluPho inh,B2AR ag,MC4R antagonist,U2OS cAMP counter,MC4R antag conf
Cc1cc(C)cc(C(=O)NCC(=O)OCC(=O)NCc2ccco2)c1,–,–,–,–,39,–,–
Cc1ccc(-c2cc3ccccc3nc2N2CCOCC2)cc1,–,–,–,–,34,–,–
CCCCNc1c(-c2cccc(-c3ccc(OC)cc3)c2)nc2cc(C)ccn12,–,–,–,–,34,30,56
CC1(C)CC(=O)C(C=NCCN2CCN(C3CC(=O)N(c4ccc(Br)cc4)C3=O)CC2)=C(O)C1 (configuration not stated),–,–,–,–,33,–,–
CCOC(=O)CNC(=S)N(CCCN1CCCCCC1)Cc1cccs1,–,–,–,–,34,–,–
CCN1C(=O)C(=O)N(CC(=O)N2CCN(c3ccccc3)CC2)C1=O,–,–,–,–,–,·,·
CCSC1=C(C#N)C(c2ccc(OC)c(OC)c2)CC(=O)N1 (configuration not stated),–,–,–,–,–,·,·
COc1cc2c(cc1NC(=O)CN1C(=O)NC3(CCc4ccccc43)C1=O)oc1ccccc12 (configuration not stated),34.6,–,–,–,44.5,–,–
CC1(CO)CCCC1NCCNC1CCCC1(C)CO (configuration not stated),–,·,·,·,·,·,·
O=C(Nc1cc([N+](=O)[O-])ccc1O)c1cccc(C(=O)Nc2cc([N+](=O)[O-])ccc2O)c1,–,–,–,–,–,·,·
CC(C)CC1C(=O)N(Cc2cn(CC3CCCCC3)nn2)CCS(=O)(=O)N1Cc1ccc(-c2cccc(CO)c2)cc1 (configuration not stated),–,–,–,·,–,·,·
CCN(CC)CCCNC(=O)CCC(=O)Nc1ccc2nc(N3CCC(C)CC3)cc(C)c2c1,–,–,–,–,37,–,–
CC(C)(C)NC(=O)N1CCn2cccc2C1c1ccccc1F (configuration not stated),–,–,–,–,30.4,–,–
Cc1ccc(NC(=O)CN2CCC(NC(=O)c3cccc(F)c3)CC2)cc1C,–,–,–,–,30,–,–
O=C(c1ccccc1)c1nn(-c2ccccc2)c(=O)cc1C(F)(F)F,–,–,–,–,–,·,·
Cc1ccccc1C(=O)NNC(=O)CCc1ccccc1,–,–,–,–,32,–,–
COc1ccc(-n2c(CN3CCN(c4ccccn4)CC3)nc3ccc([N+](=O)[O-])cc3c2=O)c(OC)c1,–,–,–,–,38,–,–
Cc1noc(C)c1COC(=O)/C=C/c1ccc(Cl)cc1,–,–,–,–,30.7,–,–
COC(=O)C1CCN(C(=O)COC(=O)CNC(=O)c2ccc(Cl)cc2Cl)CC1,–,–,–,–,34,14,–
Cc1cccc2sc(N(CCCN(C)C)C(=O)c3sc4ccccc4c3Cl)nc12,–,–,–,–,–,·,·
Cc1cccc(NC(=O)c2ccccc2OCC(=O)c2ccc(F)cc2)c1,–,–,–,–,–,·,·
O=C(CCc1nc2ccccc2c(=O)[nH]1)N1CCCc2ccccc21,–,–,–,–,–,·,·
Cc1n[nH]c(C)c1CCCCOc1ccccc1[N+](=O)[O-],–,–,–,–,–,·,·
COCCn1c(SCC(=O)NC2CCCCC2C)nnc1-c1ccncc1 (configuration not stated),–,–,–,–,29,–,–
O=C(CSc1nnc(CNC(=O)c2ccccc2F)o1)NC1CCCCC1,–,–,–,–,–,·,·
SMILES,ABHD5 PLIN5 PPI,MC4R ag barr,PfGluPho inh,B2AR ag,MC4R antagonist,U2OS cAMP counter,MC4R antag conf
CN(C)S(=O)(=O)N1CCC(Oc2cccc(C(=O)N3CCSCC3)c2)CC1,–,–,–,–,–,·,·
Cc1cccc(NC(=O)c2ccccc2-c2ccccc2)c1,–,–,–,–,–,·,·
O=C(CNc1ccc(F)cc1)N/N=C1\CCCc2ccccc21,–,–,–,–,29.9,–,–
COc1ccc(NC(=O)c2cccs2)cc1NC(=O)c1ccco1,–,–,–,–,–,·,·
COC(=O)c1c(NC(=O)CC2SCC(C(=O)OC)NC2=O)sc2c1CCCC2 (configuration not stated),–,–,–,–,29,–,32
O=C1CCN(Cc2ccccc2)CCN1[C@H](CO)c1ccccc1,–,–,–,–,–,·,·
COc1ccccc1S(=O)(=O)c1ccccc1[N+](=O)[O-],–,–,–,–,–,·,·
CC(=O)Nc1cccc(NC(=O)Cc2cccs2)c1,–,–,–,–,–,·,·
O=C(CSc1nccc(=O)[nH]1)NN(c1ccccc1)c1ccccc1,–,–,–,–,28.6,–,–
COc1ccccc1-c1cc2nc(-c3ccccc3)cc(N3CCN(C(=O)c4ccoc4)CC3)n2n1,–,–,–,·,30,–,–
CCOC(=O)C1=C(O)/C(=C/c2ccc(OCC(=O)O)c(OCC)c2)SC1=Nc1ccc(C)cc1,–,–,–,–,28.6,–,–
CN(CCOc1ccccc1)CCOc1ccccc1,–,–,–,–,–,·,·
NC(=O)c1ccc(SCC(=O)OCC(=O)NCC2CCCCC2)c([N+](=O)[O-])c1,–,–,–,–,31,–,36
O=C(CN1CCN(Cc2ccccc2)CC1)Nc1ccc(Br)cc1,–,–,–,–,–,·,·
Cc1nc(N2CCC(C)CC2)c2c(C)c(C(=O)Nc3ccccc3C(F)(F)F)sc2n1,–,–,–,–,30,–,–
O=C(NCCN1C(=O)S/C(=C\c2ccc(Cl)c([N+](=O)[O-])c2)C1=O)C1=COCCO1,–,–,–,–,29,–,–
O=C(C(=O)N(Cc1ccccc1)Cc1ccccc1)c1c(-c2ccccc2)[nH]c2ccccc12,–,–,–,–,50,–,–
O=C(Nc1nccs1)c1ccc2c(=O)n3c(nc2c1)CCCCC3,–,–,–,–,–,·,·
CO/N=C/c1ccc(Sc2ccc(C)cc2)c([N+](=O)[O-])c1,–,–,–,–,28.6,–,–
Cc1ccc(CS(=O)Cc2ccc(C(=O)N3CCN(c4ccccn4)CC3)o2)cc1 (configuration not stated),–,–,–,–,–,·,·
COCCNC(=O)C1CCCN(C(=O)c2sccc2C)CC1 (configuration not stated),–,–,·,·,–,·,·
COc1ccc(NC(=O)CCC(=O)NCCO)cc1,–,–,–,–,37,–,–
COC(=O)C1=C(C(=O)OC)SC2(S1)C(C(=O)OC)=C(C(=O)OC)SC1=C2c2cccc(C)c2NC1(C)C,–,–,–,–,41,–,45
O=C(CNC(=O)c1ccccc1F)OCc1nc2ccccc2s1,–,–,–,–,–,·,·
Cc1ccc(S(=O)(=O)NCC(=O)OCC(=O)NC(=O)c2cccn2C)cc1,–,–,–,–,34,26,40
